Structures are written as SMILES. A value given as a limit tells only on which side of the number the result lay.

Experiment [1] can be described thus: Inhibition of FLT3 ITD mutant at 1 uM. An outline of the steps:
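Single-concentration screen on the Ambit KINOMEscan platform, run against a panel of 250–400 kinases. Per-kinase inhibition was also summarized as S(90), the fraction of kinases inhibited by more than 90%.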

The test system of experiment [2] is Proto-oncogene tyrosine-protein kinase receptor Ret (Homo sapiens), P07949 [V804L]. In words: Inhibition of RET V804L mutant at 1 uM.
Proto-oncogene tyrosine-protein kinase receptor Ret (Homo sapiens), P07949 [V804L], sequence (P07949 whole entry V804L): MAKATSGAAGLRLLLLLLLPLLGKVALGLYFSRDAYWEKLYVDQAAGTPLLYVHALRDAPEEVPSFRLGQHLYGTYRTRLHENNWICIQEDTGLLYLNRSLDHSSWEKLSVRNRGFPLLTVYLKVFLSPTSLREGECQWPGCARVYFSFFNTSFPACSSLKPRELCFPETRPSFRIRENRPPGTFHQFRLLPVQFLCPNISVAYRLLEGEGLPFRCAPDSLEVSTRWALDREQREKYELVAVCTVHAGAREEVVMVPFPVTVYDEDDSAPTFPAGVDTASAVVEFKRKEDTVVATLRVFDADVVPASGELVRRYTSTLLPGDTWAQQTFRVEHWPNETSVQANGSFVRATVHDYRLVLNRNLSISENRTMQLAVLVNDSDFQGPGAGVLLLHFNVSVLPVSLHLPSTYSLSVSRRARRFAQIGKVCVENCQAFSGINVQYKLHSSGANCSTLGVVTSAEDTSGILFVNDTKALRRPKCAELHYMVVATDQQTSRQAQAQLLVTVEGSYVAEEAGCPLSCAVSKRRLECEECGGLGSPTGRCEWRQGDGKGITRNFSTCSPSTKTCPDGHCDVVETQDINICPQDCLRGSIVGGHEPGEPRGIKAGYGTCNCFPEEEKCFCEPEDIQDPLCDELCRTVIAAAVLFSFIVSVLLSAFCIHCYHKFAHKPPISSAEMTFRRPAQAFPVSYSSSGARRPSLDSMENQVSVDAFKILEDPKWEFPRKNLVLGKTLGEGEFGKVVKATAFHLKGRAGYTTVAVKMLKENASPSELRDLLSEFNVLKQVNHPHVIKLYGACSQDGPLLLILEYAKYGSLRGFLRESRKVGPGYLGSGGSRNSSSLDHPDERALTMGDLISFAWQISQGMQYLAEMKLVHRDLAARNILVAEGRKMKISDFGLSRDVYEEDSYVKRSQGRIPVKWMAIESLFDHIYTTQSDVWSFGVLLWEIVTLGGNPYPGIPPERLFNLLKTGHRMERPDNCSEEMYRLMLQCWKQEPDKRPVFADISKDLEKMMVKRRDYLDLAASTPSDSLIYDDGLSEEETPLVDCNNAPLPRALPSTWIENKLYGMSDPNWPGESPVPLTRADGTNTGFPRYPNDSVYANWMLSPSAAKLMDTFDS
Experiment [3] deals with T1, Serine/threonine-protein kinase ULK2 (Homo sapiens) (UniProt Q8IYT8).
T1 sequence (whole entry): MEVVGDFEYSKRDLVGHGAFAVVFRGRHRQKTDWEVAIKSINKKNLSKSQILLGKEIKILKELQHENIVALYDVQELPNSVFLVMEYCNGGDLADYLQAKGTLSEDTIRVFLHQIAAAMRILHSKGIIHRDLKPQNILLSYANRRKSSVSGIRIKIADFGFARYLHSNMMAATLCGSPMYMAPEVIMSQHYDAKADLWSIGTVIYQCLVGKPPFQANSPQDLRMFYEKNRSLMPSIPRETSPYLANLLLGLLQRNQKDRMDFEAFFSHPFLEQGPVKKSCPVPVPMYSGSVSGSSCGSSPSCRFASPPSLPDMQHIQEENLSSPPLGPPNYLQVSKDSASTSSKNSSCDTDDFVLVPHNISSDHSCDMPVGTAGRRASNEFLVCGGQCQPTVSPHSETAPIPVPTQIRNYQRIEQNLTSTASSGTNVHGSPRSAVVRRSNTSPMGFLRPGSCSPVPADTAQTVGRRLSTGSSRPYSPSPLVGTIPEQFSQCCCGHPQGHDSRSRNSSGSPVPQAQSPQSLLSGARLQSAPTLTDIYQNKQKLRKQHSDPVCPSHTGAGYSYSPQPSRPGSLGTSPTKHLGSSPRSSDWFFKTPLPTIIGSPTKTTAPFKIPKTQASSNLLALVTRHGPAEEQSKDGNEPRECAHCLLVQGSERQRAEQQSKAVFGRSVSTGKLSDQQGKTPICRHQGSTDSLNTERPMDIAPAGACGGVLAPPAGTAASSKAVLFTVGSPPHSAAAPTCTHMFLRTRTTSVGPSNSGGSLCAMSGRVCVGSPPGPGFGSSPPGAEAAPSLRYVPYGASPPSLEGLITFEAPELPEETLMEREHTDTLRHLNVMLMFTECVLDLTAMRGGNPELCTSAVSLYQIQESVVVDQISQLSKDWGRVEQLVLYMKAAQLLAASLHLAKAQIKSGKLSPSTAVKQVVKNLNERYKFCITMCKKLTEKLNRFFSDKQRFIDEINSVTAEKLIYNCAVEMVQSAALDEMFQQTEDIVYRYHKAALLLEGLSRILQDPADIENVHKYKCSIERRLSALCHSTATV
Briefly: Inhibition of ULK2 at 1 uM.

The target in experiment [4] is Serine/threonine-protein kinase Chk2 (Homo sapiens) (UniProt O96017). Briefly: Inhibition of CHEK2 at 1 uM.
Serine/threonine-protein kinase Chk2 (Homo sapiens), sequence (O96017 whole entry): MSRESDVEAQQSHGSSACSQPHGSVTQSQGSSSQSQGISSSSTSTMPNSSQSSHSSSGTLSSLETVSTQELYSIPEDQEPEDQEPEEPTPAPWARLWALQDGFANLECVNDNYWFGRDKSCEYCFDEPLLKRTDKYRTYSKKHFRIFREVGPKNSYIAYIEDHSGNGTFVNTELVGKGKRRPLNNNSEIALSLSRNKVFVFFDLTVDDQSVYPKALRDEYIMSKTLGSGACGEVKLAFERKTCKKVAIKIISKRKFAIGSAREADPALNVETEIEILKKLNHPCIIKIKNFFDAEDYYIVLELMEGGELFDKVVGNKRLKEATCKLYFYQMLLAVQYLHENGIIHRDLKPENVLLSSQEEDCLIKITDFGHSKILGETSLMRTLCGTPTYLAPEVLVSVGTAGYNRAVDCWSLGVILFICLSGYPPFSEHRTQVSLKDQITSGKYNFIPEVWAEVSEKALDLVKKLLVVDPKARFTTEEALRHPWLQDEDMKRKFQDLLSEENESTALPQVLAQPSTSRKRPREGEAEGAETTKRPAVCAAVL
The target of experiment [5] is T2, Serine/threonine-protein kinase TAO1 (Homo sapiens) (UniProt Q7L7X3).
T2 sequence (whole entry): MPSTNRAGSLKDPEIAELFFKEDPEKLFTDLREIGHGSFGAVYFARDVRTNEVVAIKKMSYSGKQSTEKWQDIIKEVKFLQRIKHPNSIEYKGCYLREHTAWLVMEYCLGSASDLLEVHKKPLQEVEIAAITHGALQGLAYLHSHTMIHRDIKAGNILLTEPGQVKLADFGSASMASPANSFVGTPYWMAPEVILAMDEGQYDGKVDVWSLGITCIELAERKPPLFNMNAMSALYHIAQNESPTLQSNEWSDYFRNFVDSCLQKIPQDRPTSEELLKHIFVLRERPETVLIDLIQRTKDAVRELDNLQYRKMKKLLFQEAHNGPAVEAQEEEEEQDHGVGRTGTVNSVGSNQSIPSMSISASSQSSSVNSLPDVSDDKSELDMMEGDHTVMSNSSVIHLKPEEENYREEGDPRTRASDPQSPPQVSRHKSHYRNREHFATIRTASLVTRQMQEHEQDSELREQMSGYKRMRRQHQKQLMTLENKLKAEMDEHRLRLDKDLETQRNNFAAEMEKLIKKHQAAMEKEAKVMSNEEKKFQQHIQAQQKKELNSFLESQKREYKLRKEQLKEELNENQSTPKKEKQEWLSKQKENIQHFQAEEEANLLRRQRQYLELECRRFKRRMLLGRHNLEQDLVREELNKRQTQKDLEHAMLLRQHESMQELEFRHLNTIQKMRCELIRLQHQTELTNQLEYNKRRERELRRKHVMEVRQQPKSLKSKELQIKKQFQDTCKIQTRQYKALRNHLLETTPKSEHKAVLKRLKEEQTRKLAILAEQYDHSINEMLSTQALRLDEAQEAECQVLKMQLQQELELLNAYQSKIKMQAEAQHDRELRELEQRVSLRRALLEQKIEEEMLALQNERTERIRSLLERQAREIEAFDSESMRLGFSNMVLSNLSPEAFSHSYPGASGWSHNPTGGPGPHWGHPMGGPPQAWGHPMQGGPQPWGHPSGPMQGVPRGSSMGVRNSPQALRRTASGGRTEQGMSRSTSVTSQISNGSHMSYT
Briefly: Inhibition of TAO1 at 1 uM.

In experiment [6] the target is Fibroblast growth factor receptor 2 (Homo sapiens) (UniProt P21802). In words: Inhibition of FGFR2 at 1 uM. An outline of the steps:
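Single-concentration screen using Ambit Bioscience KINOMEscan technology across a panel of 250–400 kinases. Per-kinase inhibition from this screen was summarized as S(90), the fraction of kinases inhibited by more than 90%.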

The target in experiment [7] is Ribosomal protein S6 kinase alpha-6 (Homo sapiens) (UniProt Q9UK32). In words: Inhibition of RPS6KA6 N-terminal domain1 at 1 uM.
Ribosomal protein S6 kinase alpha-6 (Homo sapiens), sequence (Q9UK32 whole entry, the tested form may be a part): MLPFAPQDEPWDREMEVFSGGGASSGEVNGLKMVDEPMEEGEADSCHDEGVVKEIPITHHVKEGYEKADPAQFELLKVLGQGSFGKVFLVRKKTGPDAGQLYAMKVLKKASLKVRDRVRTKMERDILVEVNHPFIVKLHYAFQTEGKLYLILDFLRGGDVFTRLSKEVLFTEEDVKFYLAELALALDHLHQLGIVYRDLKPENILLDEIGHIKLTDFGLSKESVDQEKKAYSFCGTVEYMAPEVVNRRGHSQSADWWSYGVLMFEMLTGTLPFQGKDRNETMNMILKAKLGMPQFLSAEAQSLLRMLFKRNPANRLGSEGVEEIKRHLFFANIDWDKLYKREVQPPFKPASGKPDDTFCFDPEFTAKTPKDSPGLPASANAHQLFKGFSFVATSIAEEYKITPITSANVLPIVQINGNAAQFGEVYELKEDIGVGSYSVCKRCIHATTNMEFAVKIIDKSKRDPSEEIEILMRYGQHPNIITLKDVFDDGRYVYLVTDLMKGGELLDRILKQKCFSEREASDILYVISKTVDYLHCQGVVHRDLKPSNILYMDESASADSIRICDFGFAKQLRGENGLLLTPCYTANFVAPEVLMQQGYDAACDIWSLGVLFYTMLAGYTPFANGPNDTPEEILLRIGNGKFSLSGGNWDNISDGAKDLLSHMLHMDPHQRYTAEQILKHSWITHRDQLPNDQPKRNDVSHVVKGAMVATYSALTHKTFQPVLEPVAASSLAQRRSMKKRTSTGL

Fibroblast growth factor receptor 2 (Homo sapiens), sequence (P21802 22-821 limits assumed): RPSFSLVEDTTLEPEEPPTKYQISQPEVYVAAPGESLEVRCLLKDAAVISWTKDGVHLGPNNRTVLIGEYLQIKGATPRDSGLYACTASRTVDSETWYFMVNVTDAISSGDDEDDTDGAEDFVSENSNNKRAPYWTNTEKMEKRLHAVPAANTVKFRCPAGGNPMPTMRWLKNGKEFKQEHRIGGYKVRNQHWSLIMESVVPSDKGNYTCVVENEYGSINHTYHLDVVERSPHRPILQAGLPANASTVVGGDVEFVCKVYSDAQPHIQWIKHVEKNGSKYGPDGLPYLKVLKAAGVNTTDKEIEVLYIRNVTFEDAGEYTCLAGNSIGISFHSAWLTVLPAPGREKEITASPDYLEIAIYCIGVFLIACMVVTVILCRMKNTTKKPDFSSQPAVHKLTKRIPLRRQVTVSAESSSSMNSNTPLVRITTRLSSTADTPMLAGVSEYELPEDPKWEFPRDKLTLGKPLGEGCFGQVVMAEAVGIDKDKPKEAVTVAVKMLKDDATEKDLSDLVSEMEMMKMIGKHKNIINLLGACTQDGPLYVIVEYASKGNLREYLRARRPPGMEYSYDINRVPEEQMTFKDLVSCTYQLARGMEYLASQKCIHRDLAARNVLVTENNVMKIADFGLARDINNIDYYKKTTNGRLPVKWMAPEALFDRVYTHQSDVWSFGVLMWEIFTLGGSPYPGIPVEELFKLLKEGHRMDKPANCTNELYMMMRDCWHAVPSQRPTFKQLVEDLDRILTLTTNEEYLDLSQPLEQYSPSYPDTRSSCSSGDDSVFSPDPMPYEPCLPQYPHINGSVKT

As a reminder, the inhibition is how much of the control response was suppressed. In the case of `FC(F)(F)c1ccc(Cl)cc1CN1CCNc2ncc(-c3ccnc(N4CCNCC4)c3)cc21`, the inhibition in experiment [1] is 74%; in experiment [2] it was 89%; in experiment [3] it was 78%; in experiment [4] it was less than 50%; in experiment [5], less than 50%; in experiment [6] it was less than 50%. The compound further displayed an inhibition in experiment [7] of less than 50%.

`CN1CCN(c2ccc(-c3cnc4c(c3)N(Cc3cc(F)ccc3F)CCN4)cn2)CC1`: the inhibition in experiment [1], in experiment [2], in experiment [3], in experiment [4], in experiment [5] and in experiment [6] was less than 50% each time. Besides, in experiment [7], the inhibition was less than 50%.

Consider `CN1CCN(c2ccc(-c3cnc4c(c3)N(Cc3cc(Cl)ccc3Cl)CCN4)cn2)CC1`, for which the inhibition in experiment [1], in experiment [2], in experiment [3], in experiment [4], in experiment [5] and in experiment [6] was less than 50% throughout. Besides, in experiment [7], the inhibition was less than 50%.

On to `O=C(O)c1ccc(-c2cnc3c(c2)N(Cc2cc(Cl)ccc2C(F)(F)F)CCN3)cc1`, for which the inhibition in experiment [1], in experiment [6] and in experiment [7] was less than 50% in each case.

For the compound `CN1CCN(c2ccc(-c3cnc4c(c3)N(Cc3cc(Cl)ccc3C(F)(F)F)CCN4)cn2)CC1`, the inhibition was 90% in experiment [1]; less than 50% in experiment [2]; less than 50% in experiment [3]; less than 50% in experiment [4]; less than 50% in experiment [5]; less than 50% in experiment [6]. Also, in experiment [7], the inhibition is less than 50%.

In the case of `COC1CCN(C(=O)c2ccc(-c3cnc4c(c3)N(Cc3cc(Cl)ccc3C(F)(F)F)CCN4)cc2)CC1`, the inhibition in experiment [1], in experiment [6] and in experiment [7] was less than 50% each time.

`O=C(c1ccc(-c2cnc3c(c2)N(Cc2cc(Cl)ccc2C(F)(F)F)CCN3)cc1)N1CCC(N2CCCC2)CC1`: the inhibition in experiment [1], in experiment [6] and in experiment [7] was less than 50% throughout.

On to `CN1CCN(c2ccc(-c3cnc4c(c3)N(Cc3c(F)ccc(F)c3Cl)CCN4)cn2)CC1`, for which the inhibition in experiment [1], in experiment [2], in experiment [3], in experiment [4], in experiment [5] and in experiment [6] was less than 50% throughout. The inhibition in experiment [7] is less than 50%.

For the compound `O=C(c1ccc(-c2cnc3c(c2)N(Cc2cc(Cl)ccc2C(F)(F)F)CCN3)cc1)N1CCCCC1`, the inhibition in experiment [1], in experiment [6] and in experiment [7] was less than 50% throughout.

As to `CC(=O)N1CCN(c2cc(-c3cnc4c(c3)N(Cc3cc(Cl)ccc3C(F)(F)F)CCN4)ccn2)CC1`, the inhibition in experiment [1], in experiment [2], in experiment [3], in experiment [4], in experiment [5] and in experiment [6] was less than 50% throughout. In addition, the inhibition in experiment [7] was less than 50%.
